The values below come from ChEMBL document CHEMBL4011632, “Design, Synthesis, and Evaluation of Thiazolidine-2,4-dione Derivatives as a Novel Class of Glutaminase Inhibitors” (J Med Chem, 2017).

Test [1] deals with ASPC1. The test is described as follows: Anticlonogenic activity against human Aspc-1 cells at 2 uM after 21 days by crystal violet staining based assay relative to control. The test is classed as functional. The settings on record: ASPC1, 504 h. In outline: (§1)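 Anchorage-dependent colony formation: AsPC-1 cells seeded at 1000 cells/well in six-well plates and treated with compound. Colony formation is expressed as percent of vehicle treatment. Mean ± SD from at least three independent experiments, each in duplicate.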

Test [2] concerns the target T1, Glutaminase liver isoform, mitochondrial (Homo sapiens, UniProt Q9UI32).
T1 sequence (Q9UI32 whole entry): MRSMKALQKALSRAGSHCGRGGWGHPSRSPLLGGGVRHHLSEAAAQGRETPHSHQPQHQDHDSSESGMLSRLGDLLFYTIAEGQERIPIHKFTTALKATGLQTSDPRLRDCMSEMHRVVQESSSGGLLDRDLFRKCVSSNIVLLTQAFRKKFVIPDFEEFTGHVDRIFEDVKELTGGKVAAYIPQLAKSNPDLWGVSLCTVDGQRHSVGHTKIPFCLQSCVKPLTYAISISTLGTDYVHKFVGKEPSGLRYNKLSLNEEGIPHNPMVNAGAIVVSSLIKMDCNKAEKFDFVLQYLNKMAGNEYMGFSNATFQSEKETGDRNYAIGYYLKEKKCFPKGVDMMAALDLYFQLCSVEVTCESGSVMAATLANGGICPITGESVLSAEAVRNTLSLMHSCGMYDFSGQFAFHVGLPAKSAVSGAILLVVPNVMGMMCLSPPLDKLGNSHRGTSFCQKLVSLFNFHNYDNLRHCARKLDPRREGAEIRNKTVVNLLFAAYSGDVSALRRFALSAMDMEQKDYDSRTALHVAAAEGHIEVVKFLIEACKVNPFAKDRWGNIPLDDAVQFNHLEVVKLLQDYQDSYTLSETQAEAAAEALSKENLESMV
As to the kind of experiment: Inhibition of recombinant human His-tagged GAB (P56 to V602 residues) expressed in Escherichia coli C41(DE3)pLysS using glutamine as substrate preincubated for 10 mins followed by substrate addition measured after 60 mins by glutamate dehydrogenase coupled enzyme assay.

The target in test [3] is T2, Glutaminase kidney isoform, mitochondrial (Homo sapiens, UniProt O94925).
T2 sequence (O94925 whole entry): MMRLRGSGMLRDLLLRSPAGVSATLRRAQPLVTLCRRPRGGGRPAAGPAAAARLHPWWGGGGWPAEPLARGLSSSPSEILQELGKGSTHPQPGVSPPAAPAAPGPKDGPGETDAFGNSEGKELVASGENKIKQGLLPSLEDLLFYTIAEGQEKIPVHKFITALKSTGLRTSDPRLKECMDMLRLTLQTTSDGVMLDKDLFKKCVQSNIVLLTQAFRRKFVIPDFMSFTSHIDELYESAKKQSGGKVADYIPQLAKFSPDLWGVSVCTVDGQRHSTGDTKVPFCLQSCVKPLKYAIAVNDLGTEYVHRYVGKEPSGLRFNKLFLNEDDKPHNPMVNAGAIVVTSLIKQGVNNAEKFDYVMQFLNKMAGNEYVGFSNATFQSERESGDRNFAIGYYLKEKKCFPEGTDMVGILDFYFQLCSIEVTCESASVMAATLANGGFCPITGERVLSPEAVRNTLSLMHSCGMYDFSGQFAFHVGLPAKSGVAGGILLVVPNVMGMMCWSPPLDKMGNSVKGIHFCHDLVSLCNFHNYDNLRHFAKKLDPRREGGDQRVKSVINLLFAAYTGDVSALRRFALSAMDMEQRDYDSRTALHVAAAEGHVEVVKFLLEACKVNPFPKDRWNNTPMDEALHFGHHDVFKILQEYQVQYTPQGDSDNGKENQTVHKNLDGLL
The test is described as follows: Inhibition of recombinant human His-tagged KGA (L123 to L669 residues) expressed in Escherichia coli BL21(DE3)pLysS using glutamine substrate preincubated for 10 mins followed by substrate addition measured after 60 mins by glutamate dehydrogenase coupled enzyme assay.

The target of test [4] is T2, Glutaminase kidney isoform, mitochondrial. As to the kind of experiment: Inhibition of recombinant human MCF7 cells derived His-tagged GAC (L123 to S598 residues) expressed in Escherichia coli C41(DE3)pLysS using glutamine as substrate preincubated for 10 mins followed by substrate addition measured after 60 mins by glutamate dehydrogenase coupled enzyme assay. In outline:
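Human GAC cloned from MCF7 cDNA into pET28a(+) as a His-tagged construct. Expressed in E. coli C41(DE3)pLysS in Terrific Broth with kanamycin, induced with 1 mM IPTG for 6 h at 25 °C. Purified on Ni2+ resin with 500 mM imidazole elution and exchanged into 50 mM NaH2PO4, 50 mM Tris-HCl pH 8.0, 2 mM DTT, 50% glycerol. Activity measured by two-step glutaminase assay.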

The species named for a further test is Homo sapiens. As to the kind of experiment: Selectivity index, ratio of IC50 for recombinant human His-tagged GAB (P56-V602 residues) expressed in Escherichia coli C41(DE3)pLysS to IC50 for recombinant human His-tagged KGA (L123 to L669 residues) expressed in Escherichia coli BL21(DE3)pLysS.
In test [5] the test system is ASPC1. The test is described as follows: Anticlonogenic activity against human Aspc-1 cells at 10 uM after 21 days by crystal violet staining based assay relative to control. The test is classed as functional. The settings on record: ASPC1, 504 h. In outline: as §1
Test [6] concerns ASPC1. The test is described as follows: Growth inhibition of human Aspc-1 cells after 72 hrs by MTS assay. The test is classed as functional, cell-based. The settings on record: ASPC1, 72 h. In outline: (§2)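 Growth inhibition by MTS viability read-out. Cells seeded in 96-well plates at 4000/well (AsPC-1) or 8500/well (MDA-MB-231). Mean ± SD from at least three independent experiments, each in duplicate.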
(Tetrazolium assays rely on reduction of a dye to a coloured formazan, in cell work by metabolically active cells.)

The test system of a further test is MDA-MB-231. As to the kind of experiment: Growth inhibition of human MDA-MB-231 cells after 72 hrs by MTS assay. The test is classed as functional, cell-based. The settings on record: MDA-MB-231, 72 h. In outline:
as §2

Test [7] is described as follows: Inhibition of recombinant human His-tagged KGA K507A mutant expressed in Escherichia coli BL21(DE3)pLysS using glutamine substrate preincubated for 10 mins followed by substrate addition measured after 60 mins.
Test [8] deals with ASPC1. The test is described as follows: Synergistic cytotoxicity against human Aspc-1 cells assessed as reduction in cell viability at ED50 in presence of doxorubicin by MTS assay. The test is classed as functional. In outline:
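AsPC-1 cells treated with compound combinations and viability read by MTS. Combination index at ED50, ED75 and ED90 calculated by the Chou−Talalay method. CI = 1 additive, <1 synergism, >1 antagonism. Representative of three independent experiments.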

For orientation: inhibition means the drop in the measured response relative to a control, in per cent. By IC50 is commonly meant the point on the concentration scale where inhibition reaches its midpoint.

In the case of `Cc1cc(/C=C2\SC(=O)NC2=O)c(C)n1-c1ccc(-c2ccc(/C=C3\SC(=O)NC3=O)c(Cl)c2)cc1`, at 2 µM the inhibition with ASPC1 [1] was 18%. Further, the half-inhibitory concentration (IC50) in test [2] was 4190 nM; in test [3] it was 57 nM; in [4], 255 nM; with ASPC1 [6], more than 50000 nM; with MDA-MB-231 it was more than 50000 nM; in [7], 269 nM. Moreover, the Ratio IC50 in the test listed under Homo sapiens came out at 74. Also, the inhibition at 10 µM with ASPC1 [5] came to 51%.

In the test with ASPC1 [1], `Cc1cc(/C=C2\SC(=O)NC2=O)c(C)n1-c1ccc(-c2ccc(/C=C3\SC(=O)NC3=O)cc2)cc1` displayed an inhibition at 2 µM of 13%. The IC50 in test [2] was found to be 1190 nM; in test [3], 102 nM; in test [4], 381 nM; in the test with ASPC1 [6], 34500 nM; in the test on MDA-MB-231, 42000 nM; in [7], 1040 nM. Also, the Ratio IC50 in the test filed under Homo sapiens stood at 12. The molecule also showed an inhibition at 10 µM in the test on ASPC1 [5] of 59%. In the test with ASPC1 [8], the CI is given as 0.45 - 0.68.

In the test on ASPC1 [1], `O=C1NC(=O)/C(=C/c2ccc(-c3ccc(-n4c(-c5cccs5)cc(/C=C5\SC(=O)NC5=O)c4-c4cccs4)cc3)cc2)S1` came in with an inhibition at 2 µM of 64%. Besides, the half-inhibitory concentration (IC50) in [2] was 102 nM; in [3], 50 nM; in [4] it was 49 nM; in the test with ASPC1 [6] it was 14800 nM; in the test on MDA-MB-231, 28700 nM. In addition, in the test filed under Homo sapiens, the Ratio IC50 amounted to 2. In the test on ASPC1 [5], this molecule yielded an inhibition at 10 µM of 87%. The CI in the test with ASPC1 [8] is given as 0.45 - 0.68.
